This is an account of results in ChEMBL document CHEMBL1255456, “Effect of NlpE overproduction on multidrug resistance in Escherichia coli” (2010).

Converted amounts (≈) assume the structure as drawn. The source made the active and inactive calls.

The term MIC denotes the smallest concentration in the dilution series that meets the test's criterion for growth inhibition. Read a low MIC as a more susceptible organism.

Assay [1] deals with Escherichia coli. Nature of the assay: Antibacterial activity against Escherichia coli NKE158 harboring deletion mutation in acrB protein and vector expressing cpxAR gene. The assay is classed as functional.
For assay [2], the system named is Escherichia coli. Nature of the assay: Antibacterial activity against Escherichia coli NKE161 harboring deletion mutation in acrB protein, vector expressing tolC gene and plasmid expressing nlpE gene. In kind it is functional.
For assay [3], the system named is Escherichia coli. Nature of the assay: Antibacterial activity against Escherichia coli NKE156 harboring deletion mutation in acrB protein and vector expressing acrD gene. In kind it is functional.
The subject of assay [4] is Escherichia coli. The assay is described as follows: Antibacterial activity against Escherichia coli NKE1359 harboring deletion mutation in acrB protein and plasmid expressing BADnlpE gene in presence of increasing concentration of arabinose. In kind it is functional, organism-based. The method in brief:
(§1)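 ΔacrB host carrying empty pBAD33 or pBAD33 with nlpE under the arabinose-inducible PBAD promoter. MICs of oxacillin, cloxacillin, nafcillin, cefamandole, aztreonam, novobiocin, deoxycholate and kanamycin were measured with arabinose at several concentrations from 0 to 10,000 μM. Each MIC determination was repeated at least three times.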

Assay [5] has as its system Escherichia coli. Nature of the assay: Antibacterial activity against Escherichia coli NKE1316 harboring deletion mutation in acrB, acrD and mdtABC protein. In kind it is functional.
The subject of assay [6] is Escherichia coli. Nature of the assay: Antibacterial activity against Escherichia coli NKE1365 harboring deletion mutation in acrB and mdtABC protein. In kind it is functional.
For assay [7], the system named is Escherichia coli. The assay is described as follows: Antibacterial activity against Escherichia coli NKE1369 harboring deletion mutation in acrB, acrD, mdtABC protein and plasmid expressing nlpE gene. In kind it is functional.
For assay [8], the system named is Escherichia coli. Nature of the assay: Antibacterial activity against Escherichia coli NKE1368 harboring deletion mutation in acrB, acrD and mdtABC genes and carrying empty pHSG398 vector.
For assay [9], the system named is Escherichia coli. The assay is described as follows: Antibacterial activity against Escherichia coli NKE154 harboring vector expressing acrB deletion mutant. The assay is classed as functional.
The test system of assay [10] is Escherichia coli. Nature of the assay: Antibacterial activity against Escherichia coli NKE127 harboring deletion mutation in acrB and cpxAR protein. In kind it is functional.
Assay [11] concerns Escherichia coli. Nature of the assay: Antibacterial activity against Escherichia coli NKE128 harboring deletion mutation in acrB and tolC protein. In kind it is functional.
Assay [12] deals with Escherichia coli. Nature of the assay: Antibacterial activity against Escherichia coli NKE159 harboring deletion mutation in acrB, cpxAR protein and plasmid expressing nlpE gene. The assay is classed as functional.
Assay [13] relates to Escherichia coli. Nature of the assay: Antibacterial activity against Escherichia coli NKE96 harboring deletion mutation in acrB protein. In kind it is functional.
Assay [14] relates to Escherichia coli. Nature of the assay: Antibacterial activity against Escherichia coli NKE160 harboring deletion mutation in acrB protein and vector expressing tolC gene. The assay is classed as functional.
Assay [15] deals with Escherichia coli. Nature of the assay: Antibacterial activity against Escherichia coli NKE1355 harboring deletion mutation in acrB protein and plasmid expressing BAD gene in presence of increasing concentration of arabinose. In kind it is functional, organism-based. The method in brief:
as §1

In assay [16] the test system is Escherichia coli. Nature of the assay: Antibacterial activity against Escherichia coli NKE1367 harboring deletion mutation in acrB, mdtABC protein and plasmid expressing nlpE gene. The assay is classed as functional.
The test system of assay [17] is Escherichia coli. Nature of the assay: Antibacterial activity against Escherichia coli NKE155 harboring deletion mutation in acrB protein and plasmid expressing nlpE gene. In kind it is functional.
For assay [18], the system named is Escherichia coli. The assay is described as follows: Antibacterial activity against Escherichia coli NKE1366 harboring deletion mutation in acrB and vector expressing mdtABC gene. The assay is classed as functional.
In assay [19] the test system is Escherichia coli. Nature of the assay: Antibacterial activity against Escherichia coli NKE126 harboring deletion mutation in acrB and acrD protein. In kind it is functional.
Assay [20] concerns Escherichia coli. Nature of the assay: Antibacterial activity against Escherichia coli NKE157 harboring deletion mutation in acrB, acrD protein and plasmid expressing nlpE gene. The assay is classed as functional.

For the molecule `CO[C@@H]1[C@@H](OC(N)=O)[C@@H](O)[C@H](Oc2ccc3c(O)c(NC(=O)c4ccc(O)c(CC=C(C)C)c4)c(=O)oc3c2C)OC1(C)C` [NOVOBIOCIN], the minimal inhibitory concentration (MIC) in the assay on Escherichia coli [1] came to 4 µg/mL (≈ 6.53 µM); against Escherichia coli [2] it was 2 µg/mL (≈ 3.26 µM); with Escherichia coli [3], 4 µg/mL (≈ 6.53 µM); with Escherichia coli [5], 2 µg/mL (≈ 3.26 µM); with Escherichia coli [6] it was 4 µg/mL (≈ 6.53 µM); in the assay with Escherichia coli [7] it was 2 µg/mL (≈ 3.26 µM). Also, the minimum inhibitory concentration (MIC) in the assay with Escherichia coli [8] came out at 2 µg/mL (≈ 3.26 µM); against Escherichia coli [9], 4 µg/mL (≈ 6.53 µM); in the assay with Escherichia coli [10], 4 µg/mL (≈ 6.53 µM); in the assay on Escherichia coli [11], 2 µg/mL (≈ 3.26 µM); in the assay with Escherichia coli [12], 4 µg/mL (≈ 6.53 µM); in the assay with Escherichia coli [13], 4 µg/mL (≈ 6.53 µM). In addition, the minimum inhibitory concentration (MIC) was found to be 2 µg/mL (≈ 3.26 µM) in the assay with Escherichia coli [14]; 8 µg/mL (≈ 13.1 µM) with Escherichia coli [16]; 16 µg/mL (≈ 26.1 µM) in the assay with Escherichia coli [17]; 4 µg/mL (≈ 6.53 µM) against Escherichia coli [18]; 4 µg/mL (≈ 6.53 µM) in the assay on Escherichia coli [19]; 8 µg/mL (≈ 13.1 µM) against Escherichia coli [20]. For the same molecule, the outcome in the assay on Escherichia coli [4] was inactive. Besides, in the assay with Escherichia coli [15], the outcome was Active.
On to `Cc1onc(-c2ccccc2)c1C(=O)N[C@@H]1C(=O)N2[C@@H]1SC(C)(C)[C@@H]2C(=O)O` [OXACILLIN], for which the MIC in the assay on Escherichia coli [1] is 0.5 µg/mL (≈ 1.25 µM); against Escherichia coli [2], 0.5 µg/mL (≈ 1.25 µM); in the assay with Escherichia coli [3], 0.5 µg/mL (≈ 1.25 µM); in the assay with Escherichia coli [5], 0.5 µg/mL (≈ 1.25 µM); in the assay with Escherichia coli [6] it was 1 µg/mL (≈ 2.49 µM); against Escherichia coli [7], 0.5 µg/mL (≈ 1.25 µM). In addition, the MIC was found to be 0.5 µg/mL (≈ 1.25 µM) against Escherichia coli [8]; 1 µg/mL (≈ 2.49 µM) with Escherichia coli [9]; 0.5 µg/mL (≈ 1.25 µM) against Escherichia coli [10]; 0.5 µg/mL (≈ 1.25 µM) in the assay on Escherichia coli [11]; 0.5 µg/mL (≈ 1.25 µM) against Escherichia coli [12]; 1 µg/mL (≈ 2.49 µM) with Escherichia coli [13]. The minimal inhibitory concentration (MIC) against Escherichia coli [14] is 0.5 µg/mL (≈ 1.25 µM); against Escherichia coli [16] it was 4 µg/mL (≈ 9.96 µM); with Escherichia coli [17], 8 µg/mL (≈ 19.9 µM); against Escherichia coli [18], 1 µg/mL (≈ 2.49 µM); in the assay with Escherichia coli [19], 0.5 µg/mL (≈ 1.25 µM); against Escherichia coli [20] it was 2 µg/mL (≈ 4.98 µM). Moreover, the outcome with Escherichia coli [4] was inactive. Also, the result with Escherichia coli [15] was Active.
